Most compounds without a hit are left out; they make up all but 29% or so of the library.
E coli WT exp: E. coli BW25113 growth inhibition, expanded screen; OD600 absorbance; growth inhibition, % at 100 µM; AID 710; actives 0.15% (n = 98,000);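 active means growth inhibition above about 50% at one test dose, limit read from the data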;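 further: growth measured after 20 h incubation at 37 °C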
CYP2C9 act: CYP2C9 (human) activation; activation factor at 5 µM; actives 1.4% (n = 96,000); recombinant CYP2C9, luciferin-H conversion, luminescence; hits give high values; factor 1 = untreated enzyme, 0 = blocked; P11712;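 active means activation factor of 2 or more for CYP2C9 at a 5 µM dose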;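 further: 0 = sulfaphenazole-blocked wells and 1 = vehicle-only wells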
CYP2C9 inhib: blocks human cytochrome P450 2C9. AID 777. inhibition, % at 5 µM. actives 20% (n = 96,000). P11712. CYP2C9 Supersomes, luciferin-H conversion, luminescence;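 active means blocking of liver enzyme CYP2C9 beyond about 50% at 5 µM, limit read from the data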
CYP2C19 activ: cytochrome P450 2C19 (human) activation. recombinant CYP2C19, luciferin-H EGE luminescence; hits give high values; 0 = fully inhibited enzyme, 1 = untreated enzyme. activation factor at 5 µM. 96,000 tested, under 10 active;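 active means activation factor of at least 2 at 5 µM in the primary screen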;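 further: 0 = wells with 2.5 mM tranylcypromine and 1 = vehicle-only wells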
Target sequence (P33261 whole entry, looked up): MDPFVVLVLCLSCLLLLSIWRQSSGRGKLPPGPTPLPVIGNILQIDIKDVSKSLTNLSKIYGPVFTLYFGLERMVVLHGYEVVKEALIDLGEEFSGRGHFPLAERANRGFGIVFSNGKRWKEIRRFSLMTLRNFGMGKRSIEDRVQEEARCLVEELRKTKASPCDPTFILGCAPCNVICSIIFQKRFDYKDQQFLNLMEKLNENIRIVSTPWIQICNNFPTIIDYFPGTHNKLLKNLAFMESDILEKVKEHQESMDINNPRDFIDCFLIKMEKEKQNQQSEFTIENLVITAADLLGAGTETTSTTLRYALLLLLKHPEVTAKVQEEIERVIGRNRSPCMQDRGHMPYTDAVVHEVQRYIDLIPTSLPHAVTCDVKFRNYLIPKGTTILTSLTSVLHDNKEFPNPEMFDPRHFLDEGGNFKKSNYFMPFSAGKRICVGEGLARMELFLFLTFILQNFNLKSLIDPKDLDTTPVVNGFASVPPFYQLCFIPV
CYP2C19 inh: inhibitors of human CYP2C19; P33261; CYP2C19 Supersomes, luciferin-H EGE luminescence, 30 min; inhibition, % at 5 µM; actives 21% (n = 96,000); AID 778;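 active means CYP2C19 inhibition above a set limit at 5 µM in the primary screen, cut at about 50% in these data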;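 further: plate controls were negative control wells for no effect and 2.5 mM tranylcypromine positive control for full effect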
Ecoli tolC: blocks growth of E. coli BW25113 tolC mutant. OD615. growth inhibition, % at 10 µM (by protocol). actives 2.2% (n = 65,000). AID 573;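 active means growth inhibition at or above a cutoff equal to the mean over every tested compound plus 3 SD, cut at about 60% in these data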;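 further: growth measured after 20 h incubation at 37 °C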
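Test system – E. coli BW25113 ΔtolC::kan, tolC deletion mutant strain · Detection – OD at 615 nm · Buffer or medium – LB with kanamycin 50 µg/mL · Times – 20 h compound exposure of bacteria at 37 °C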
The depositor's hits bear a star; . = no result shown.

SMILES	E coli WT exp	CYP2C9 act	CYP2C9 inhib	CYP2C19 activ	CYP2C19 inh	Ecoli tolC
CC(=O)c1ccc(-n2c(C)ccc2-c2ccccc2)cc1	7.0	0.2	79.7*	0.1	91.2*	.
COc1ccc(C2(CN(C(C)=O)C(C)=O)CCCC2)cc1OC	6.0	0.7	31.4	0.5	51.8*	11.1
Brc1cccc(-c2nnc(SCc3nc4ccccc4[nH]3)o2)c1	7.0	1.3	-27.1	0.7	31.7	45.3
O=C1CCCc2c1cc(C(=O)NCc1ccco1)c(=O)n2-c1ccc(Cl)cc1	6.0	1	-3.0	0.2	83.9*	13.9
CC(=O)OCCNC(=O)Cn1cnc2c1c(=O)n(C)c(=O)n2C	-3.0	1.2	-20.1	1.1	-9.1	-20.5
COCCOC(=O)C1=C(C)N=C2SCCC(=O)N2C1c1cc(Br)ccc1OC (stereo unspecified)	.	.	.	.	.	-11.2
COc1ccc(C2C=C(c3ccc(Br)cc3)Nc3nc(N4C(=O)CCC4=O)nn32)cc1 (stereo unspecified)	-8.0	0.7	33.9	0.6	37.0	29.0
COC(=O)c1ccc(/C(O)=C(\C#N)c2nc3ccccc3s2)cc1	-6.0	0.4	58.3*	1	3.1	64.6*
CCN(CC)c1nc2ccccc2n2cnnc12	-1.0	0.8	15.2	1	-0.4	1.2
COc1ccc(NC(=O)N(Cc2ccc(C)cc2)Cc2cccnc2)c(OC)c1	-12.0	0.1	90.0*	0	97.4*	.
CC(C)=CCCC1=CCC(/C(C)=N/NC(N)=O)CC1 (stereo unspecified)	15.0	0.8	19.0	0.7	26.0	.
COc1ccc(NC(=O)N2CCC(c3nc(-c4cccs4)no3)CC2)cc1	8.0	0.5	54.7*	0.3	68.8*	20.0
O=C(N/N=C1/CCCc2ccccc21)C(c1ccccc1)c1ccccc1	-11.0	0.9	6.8	1.1	-12.2	.
CC(C)n1c(SCC(=O)Nc2ccc3c(c2)OCO3)nc2c1c(=O)n(C)c(=O)n2C	-10.0	0.4	55.2*	0.7	31.1	.
CCc1nc(N)c(C#N)c(-c2cccn2C)c1C	.	.	.	.	.	7.5
COc1ccc(S(=O)(=O)n2ccc(-c3ccc(OCCN(C)c4ccccn4)cc3)n2)cc1	-19.0	0.4	57.2*	0.7	25.7	.
Cc1ccc(-c2c(C)n([O-])c3c([n+]2=O)CCCC3)o1	-5.0	0.9	14.1	0.8	19.1	.
CC(=O)c1cc(C(=O)Nc2ccccc2C(=O)O)oc1C	-8.0	0.5	53.5*	0.9	12.4	-1.1
CCC(C)NC(=O)CCNS(=O)(=O)c1ccc(Br)cc1 (stereo unspecified)	-2.0	2.2*	-116.4	0.5	49.0	-10.1
CCOC(=O)N1CCN(C(=O)CCCn2c(=S)[nH]c3ccc(Br)cc3c2=O)CC1	9.0	0.3	69.1*	0.3	73.2*	.
Cn1c(=O)c2nc(NCc3ccccc3)cnc2n(C)c1=O	4.0	0.3	73.0*	0.3	73.8*	-13.2
CCOc1ccc(-c2nnc(-c3ccncc3)o2)cc1	-1.0	0.6	44.5	0	98.8*	-4.2
Cc1cccc(NC(=O)C2CCCN(C(=O)Nc3ccccc3)C2)c1C (stereo unspecified)	-3.0	0.8	22.8	0.7	26.7	-2.8
O=C(O)CN(c1ccccc1F)S(=O)(=O)c1ccccc1	9.0	0.9	12.1	1	0.4	-14.9
Fc1ccc(-c2cnc[nH]2)cc1	4.0	0.2	75.8*	0.5	54.7*	-5.0
SMILES	E coli WT exp	CYP2C9 act	CYP2C9 inhib	CYP2C19 activ	CYP2C19 inh	Ecoli tolC
CCOC(=O)c1cc2sccc2n1CC(=O)c1ccc2c(c1)OCCO2	-2.0	0	95.8*	0.1	92.9*	20.1
CC1CN(S(=O)(=O)c2ccc(NC(=O)CCN3C(=O)c4ccccc4C3=O)cc2)CC(C)O1 (stereo unspecified)	0.0	0.4	57.3*	1	0.6	-2.9
O=C(Cn1c(-c2cncs2)nc2ccccc21)NCCc1ccccc1	1.0	0.5	52.9*	0.1	90.9*	-6.8
COc1ccc(CN(C(=O)Cc2c[nH]c3ccccc23)C(C(=O)NC2CCCCC2)c2ccc(C)o2)cc1 (stereo unspecified)	-15.0	0.1	94.4*	0.1	92.9*	.
COC(=O)c1ccccc1NC(=O)C12CCC(C)(C(=O)O1)C2(C)C (stereo unspecified)	2.0	0.9	9.7	0.4	57.1*	6.1
CCSc1nc2cc(C(=O)OC)ccc2c(=O)n1CC	-3.0	.	.	.	.	21.8
O=C(Nc1ncccc1Cl)C(Sc1ccccc1)c1ccccc1 (stereo unspecified)	-1.0	0.5	54.8*	0.4	58.0*	.
Cc1ccc(CC2CC(=O)N(c3nc4ccccc4n3C)C2=O)cc1 (stereo unspecified)	5.0	1.5	-45.6	0.9	7.8	.
CCn1c(SCC(=O)c2cc(C)n(CC3CCCO3)c2C)nc2ccccc21 (stereo unspecified)	-11.0	1	1.6	0.2	75.8*	15.3
CCCNCC1COc2ccccc2O1 (stereo unspecified)	1.0	1.1	-14.8	1.1	-9.8	.
CCN(CC)CCn1c2ccccc2c2nc(C)sc21	-2.0	1	-0.1	0.6	41.6	0.6
COc1cc(OC)c(C2C(C(=O)Nc3ccc(C)cc3C)=C(C)Nc3ncnn32)cc1OC (stereo unspecified)	-5.0	1.2	-22.3	1.1	-11.1	-4.8
N#Cc1ccc(CN2CCN(C(=O)c3ccccc3)CC2)c(Cl)c1	-6.0	0.6	36.2	0.3	74.2*	8.6
CCOC(=O)c1c(C)[nH]c(C(=O)COC(=O)C(C)N2C(=O)C3CCCCC3C2=O)c1C (stereo unspecified)	5.0	0.5	51.8*	0.4	55.3*	.
Cn1cc(C(=O)c2cccc(Cl)c2Cl)cc1C(=O)O	-9.0	1.1	-7.6	1.1	-8.6	.

Screening results from PubChem BioAssay.
